# Experimental data published in ChEMBL document CHEMBL2321841, “Structure-based drug design and potent anti-cancer activity of tricyclic 5:7:5-fused diimidazo[4,5-d:4',5'-f][1,3]diazepines” (Bioorg Med Chem, 2013).
# Legend:
# [1] = system: A549; test: Growth inhibition of human A549 cells at 100 uM after 72 hrs by WST1 assay; assay type: functional; details: A549, 72 h, read-out: GI
# Method in brief: (§1)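 The highest concentration, 100 μM, comes from a nine-point series (100 μM to 5 nM) of DMSO-dissolved compound. Cells were seeded the day before at 0.5–1.7 × 10^3 cells/well in RPMI + 10% FBS, with 4 replicates per dilution. Exposure was 72 h at 37°C, 5% CO2, against a DMSO vehicle control. WST-1 was added for 4 h and absorbance read at 450–690 nm. Growth inhibition by ≤75% was scored as not effective.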
# [2] = system: PC-3; test: Growth inhibition of human PC3 cells at 100 uM after 72 hrs by WST1 assay; assay type: functional; details: PC-3, 72 h, read-out: GI; method in brief: as §1
# [3] = system: MCF7; test: Growth inhibition of human MCF7 cells at 100 uM after 72 hrs by WST1 assay; assay type: functional; details: MCF7, 72 h, read-out: GI; method in brief: as §1
# [4] = Growth inhibition of human H460 cells at 100 uM after 72 hrs by WST1 assay; assay type: functional; details: NCI-H460, 72 h, read-out: GI; method in brief: as §1
# [5] = system: OVCAR-3; test: Growth inhibition of human OVCAR3 cells at 100 uM after 72 hrs by WST1 assay; assay type: functional; details: OVCAR-3, 72 h, read-out: GI; method in brief: as §1
# [6] = system: MDA-MB-231; test: Growth inhibition of human MDA-MB-231 cells at 100 uM after 72 hrs by WST1 assay; assay type: functional; details: MDA-MB-231, 72 h, read-out: GI; method in brief: as §1
# [7] = system: PC-3; test: Cytotoxicity against human PC3 cells after 72 hrs by WST1 assay; assay type: functional, cell-based; details: PC-3, 72 h
# Method in brief: (§2)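 Cells were seeded the day before dosing at 0.5–1.7 × 10^3 cells/well in RPMI + 10% FBS. Compounds were dissolved in DMSO (stocks 100–200 mM) and tested at nine concentrations from 100 μM to 5 nM, in 4 replicates per dilution, with experiments repeated 1x or 2x. Exposure was 72 h at 37°C, 5% CO2, against a DMSO vehicle control. WST-1 was then added for 4 h and absorbance read at 450–690 nm.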
# [8] = system: A549; test: Cytotoxicity against human A549 cells after 72 hrs by WST1 assay; assay type: functional, cell-based; details: A549, 72 h; method in brief: as §2
# [9] = Cytotoxicity against human H460 cells after 72 hrs by WST1 assay; assay type: functional, cell-based; details: NCI-H460, 72 h; method in brief: as §2
# [10] = system: MDA-MB-231; test: Cytotoxicity against human MDA-MB-231 cells after 72 hrs by WST1 assay; assay type: functional, cell-based; details: MDA-MB-231, 72 h; method in brief: as §2
# [11] = system: OVCAR-3; test: Cytotoxicity against human OVCAR3 cells after 72 hrs by WST1 assay; assay type: functional, cell-based; details: OVCAR-3, 72 h; method in brief: as §2
# [12] = system: MCF7; test: Cytotoxicity against human MCF7 cells after 72 hrs by WST1 assay; assay type: functional, cell-based; details: MCF7, 72 h; method in brief: as §2
Structure (SMILES),inhibition of growth at 100 µM [1] [%],inhibition of growth at 100 µM [2] [%],inhibition of growth at 100 µM [3] [%],inhibition of growth at 100 µM [4] [%],inhibition of growth at 100 µM [5] [%],inhibition of growth at 100 µM [6] [%],IC50 [7] [µM],IC50 [8] [µM],IC50 [9] [µM],IC50 [10] [µM],IC50 [11] [µM],IC50 [12] [µM]
COc1ccc(Cn2cnc3c4nc(=O)n(-c5ccc(OC)cc5)c-4ncnc32)cc1,≤ 75,≤ 75,≤ 75,≤ 75,≤ 75,≤ 75,–,–,–,–,–,–
COc1ccc(Cn2cnc3c4nc(=O)n(CCCl)c-4ncnc32)cc1,–,–,≤ 75,–,≤ 75,≤ 75,9.33,8.63,7.9,–,–,–
CCOC(=O)Cn1c2ncnc3c(ncn3Cc3ccc(OC)cc3)c-2nc1=O,–,≤ 75,≤ 75,–,≤ 75,–,–,33.5,34.5,37,–,–
COc1ccc(Cn2cnc3c4nc(=O)n(Cc5ccc(N(C)C)cc5)c-4ncnc32)cc1,–,–,–,–,–,–,202,8.81,8.44,8.82,9.43,15.1
COc1ccc(Cn2cnc3c4nc(=O)n(Cc5ccc(F)c(F)c5)c-4ncnc32)cc1,–,–,–,–,–,–,1.59,0.99,0.74,1.7,2.27,1.75
COc1ccc(Cn2c3nc(C)nc4c(ncn4Cc4ccc(OC)cc4)c-3nc2=O)cc1,≤ 75,≤ 75,≤ 75,≤ 75,≤ 75,≤ 75,–,–,–,–,–,–
CCc1nc2n(Cc3ccc(OC)cc3)c(=O)nc-2c2ncn(Cc3ccc(OC)cc3)c2n1,≤ 75,≤ 75,≤ 75,≤ 75,≤ 75,≤ 75,–,–,–,–,–,–
COc1ccc(Cn2cnc3c4nc(=O)n(CCN5CCOCC5)c-4ncnc32)cc1,≤ 75,≤ 75,≤ 75,≤ 75,≤ 75,≤ 75,–,–,–,–,–,–
COc1ccc(Cn2cnc3c4nc(=O)n(Cc5ccc(F)cc5)c-4ncnc32)cc1,–,–,–,–,–,–,–,1.65,–,–,–,4.05
COc1ccc(Cn2cnc3c4nc(=O)n(Cc5cccc(C(F)(F)F)c5)c-4ncnc32)cc1,–,–,–,–,–,–,8.3,3.19,3.1,4.61,3.68,4.31
COc1ccc(Cn2cnc3c4nc(=O)n(-c5ccccc5)c-4ncnc32)cc1,≤ 75,≤ 75,≤ 75,≤ 75,≤ 75,≤ 75,–,–,–,–,–,–
COc1ccc(Cn2cnc3c4nc(=O)n(Cc5ccccc5OC)c-4ncnc32)cc1,≤ 75,≤ 75,≤ 75,≤ 75,≤ 75,≤ 75,–,–,–,–,–,–
COc1ccc(Cn2cnc3c4nc(=O)n(Cc5ccc(Cl)cc5)c-4ncnc32)cc1,–,–,–,–,–,–,0.92,0.78,0.85,0.97,0.88,2.38
COc1ccc(Cn2cnc3c4nc(=O)n(Cc5cccnc5)c-4ncnc32)cc1,–,–,–,–,–,–,26.9,8.05,8.3,8.68,9.89,19.8
COc1ccc(Cn2cnc3c4nc(=O)n(Cc5cccc(Cl)c5)c-4ncnc32)cc1,–,–,–,–,–,–,0.97,0.89,1,1.15,1.07,2.49
COc1ccc(Cn2c3nc(-c4ccc(C)cc4)nc4c(ncn4Cc4ccc(OC)cc4)c-3nc2=O)cc1,≤ 75,≤ 75,≤ 75,≤ 75,≤ 75,≤ 75,–,–,–,–,–,–
CCn1cnc2c3nc(=O)n(Cc4ccc(OC)cc4)c-3ncnc21,≤ 75,≤ 75,≤ 75,≤ 75,≤ 75,≤ 75,–,–,–,–,–,–

Structure (SMILES),inhibition of growth at 100 µM [1] [%],inhibition of growth at 100 µM [2] [%],inhibition of growth at 100 µM [3] [%],inhibition of growth at 100 µM [4] [%],inhibition of growth at 100 µM [5] [%],inhibition of growth at 100 µM [6] [%],IC50 [7] [µM],IC50 [8] [µM],IC50 [9] [µM],IC50 [10] [µM],IC50 [11] [µM],IC50 [12] [µM]
COCCOc1ccc(Cn2c3ncnc4c(ncn4Cc4ccc(OC)cc4)c-3nc2=O)cc1,–,–,–,–,–,–,6.7,4.89,5.14,5.61,5.45,14.8
COc1ccc(Cn2c3nc(CCCC(=O)O)nc4c(ncn4Cc4ccc(OC)cc4)c-3nc2=O)cc1,≤ 75,≤ 75,≤ 75,≤ 75,≤ 75,≤ 75,–,–,–,–,–,–
COc1ccc(Cn2cnc3c4nc(=O)n(Cc5cccc(Br)c5)c-4ncnc32)cc1,–,–,–,–,–,–,2.57,1.37,1.17,1.53,1.54,1.85
COc1ccc(Cn2cnc3c4nc(=O)n(CCN5CCCCC5)c-4ncnc32)cc1,≤ 75,≤ 75,≤ 75,≤ 75,≤ 75,≤ 75,–,–,–,–,–,–
COc1ccc(Cn2c3nc(-c4ccccc4)nc4c(ncn4Cc4ccc(OC)cc4)c-3nc2=O)cc1,≤ 75,≤ 75,≤ 75,≤ 75,≤ 75,≤ 75,–,–,–,–,–,–
COc1ccc(Cn2cnc3c4nc(=O)n(Cc5cccc(F)c5)c-4ncnc32)cc1,–,–,–,–,–,–,1.83,1.2,1.24,2.7,3.18,1.64
COc1ccc(CCn2c3ncnc4c(ncn4Cc4ccc(OC)cc4)c-3nc2=O)cc1,≤ 75,≤ 75,≤ 75,≤ 75,≤ 75,≤ 75,–,–,–,–,–,–
COc1ccc(Cn2c3ncnc4c(ncn4Cc4ccc(F)cc4)c-3nc2=O)cc1,–,–,–,–,≤ 75,–,7.67,4.4,5.06,5.33,–,5.87
COc1ccc(Cn2cnc3c4nc(=O)n(Cc5ccc(Br)cc5)c-4ncnc32)cc1,–,–,–,–,–,–,0.98,0.63,0.57,1.16,1.62,1.02
COc1ccc(Cn2c3nc(CCC(=O)O)nc4c(ncn4Cc4ccc(OC)cc4)c-3nc2=O)cc1,≤ 75,≤ 75,≤ 75,≤ 75,≤ 75,≤ 75,–,–,–,–,–,–
COc1ccc(Cn2cnc3c4nc(=O)n(Cc5cccc(OC)c5)c-4ncnc32)cc1,–,–,–,–,–,–,5.15,–,1.55,–,2.5,–
COc1ccc(Cn2c3ncnc4c(ncn4Cc4ccc(OC)cc4)c-3nc2=O)cc1,–,–,–,–,–,–,4.9,2.56,2.87,–,–,7.59
COc1ccc(Cn2cnc3c4nc(=O)n(Cc5ccc(O)cc5)c-4ncnc32)cc1,–,–,–,–,–,–,5.12,4.21,4.68,3.15,4.36,6.58
CCn1c2ncnc3c(ncn3Cc3ccc(OC)cc3)c-2nc1=O,≤ 75,≤ 75,≤ 75,≤ 75,≤ 75,≤ 75,–,–,–,–,–,–
COc1ccc(Cn2c3ncnc4c(ncn4Cc4ccccc4)c-3nc2=O)cc1,≤ 75,≤ 75,≤ 75,≤ 75,≤ 75,≤ 75,–,–,–,–,–,–
COc1ccc(Cn2cnc3c4nc(=O)n(Cc5ccc(OCCO)cc5)c-4ncnc32)cc1,–,–,–,–,–,–,19.7,12.3,10.9,10.6,13.2,27.2
